Measurements: ChEMBL document CHEMBL4130494, “Crassiflorone derivatives that inhibit Trypanosoma brucei glyceraldehyde-3-phosphate dehydrogenase (TbGAPDH) and Trypanosoma cruzi trypanothione reductase (TcTR) and display trypanocidal activity” (Eur J Med Chem, 2017)
Converted amounts (≈) assume the structure as drawn. The source made the active and inactive calls. No cut-off for these calls is given here.

Experiments:
[1] = target: CYP2D6 (Homo sapiens, UniProt P10635); experiment: Inhibition of human CYP2D6 at 10 uM by P450-Glo assay relative to control; type: ADME
Method in brief: (§1)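 P450-Glo luminescent platform: CYP action on each substrate generates light; decreased light taken as inhibition.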

[2] = target: T1, Pteridine reductase 1 (Leishmania major) (UniProt Q01782); experiment: Inhibition of Leishmania major pteridine reductase 1 assessed as reduction in conversion of dihydrobiopterin to tetrahydrobiopterin at 20 uM up to 50 mins in presence of NADPH by cytochrome c reduction coupled photometric assay relative to control
T1 sequence (whole entry): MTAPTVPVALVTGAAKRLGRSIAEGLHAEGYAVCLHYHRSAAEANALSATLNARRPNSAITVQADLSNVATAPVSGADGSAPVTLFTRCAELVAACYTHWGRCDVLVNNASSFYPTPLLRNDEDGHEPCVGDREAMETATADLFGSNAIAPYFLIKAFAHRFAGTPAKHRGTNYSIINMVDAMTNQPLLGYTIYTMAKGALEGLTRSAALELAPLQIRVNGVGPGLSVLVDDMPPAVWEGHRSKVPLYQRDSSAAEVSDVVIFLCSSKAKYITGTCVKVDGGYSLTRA

[3] = tested on: 786-0; experiment: Cytotoxicity against human 786-O cells assessed as mitochondrial viability at 10 uM by CMXRos staining based high-content imaging analysis relative to control; type: cell-based; settings: 786-0, 10 µM
Method in brief: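 786-O cells kept in RPMI-1640 with 2 mM glutamine, 10% FCS, streptomycin and penicillin G; mitochondria of live cells stained with MitoTracker Red CMXRos and imaged by high-content imaging.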

[4] = target: T2, Pteridine reductase, putative (Trypanosoma brucei) (UniProt Q581W1); experiment: Inhibition of Trypanosoma brucei pteridine reductase 1 assessed as reduction in conversion of dihydrobiopterin to tetrahydrobiopterin at 20 uM up to 50 mins in presence of NADPH by cytochrome c reduction coupled photometric assay relative to control
T2 sequence (whole entry): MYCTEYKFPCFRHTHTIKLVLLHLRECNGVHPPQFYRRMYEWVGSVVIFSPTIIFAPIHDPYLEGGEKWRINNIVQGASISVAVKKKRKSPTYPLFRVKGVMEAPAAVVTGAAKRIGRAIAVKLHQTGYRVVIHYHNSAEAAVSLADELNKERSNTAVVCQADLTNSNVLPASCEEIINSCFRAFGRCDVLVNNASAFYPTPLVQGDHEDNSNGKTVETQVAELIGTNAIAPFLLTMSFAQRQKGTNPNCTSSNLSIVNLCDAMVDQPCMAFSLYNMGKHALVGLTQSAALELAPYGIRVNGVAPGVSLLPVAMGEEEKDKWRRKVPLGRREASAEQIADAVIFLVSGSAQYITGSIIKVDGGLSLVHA

[5] = tested on: Trypanosoma brucei; experiment: Inhibition of Trypanosoma brucei glyceraldehyde-3-phosphate dehydrogenase at 10 uM using GAP as substrate in presence of NAD+ by spectrophotometric method relative to control
Method in brief: (§2)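 Recombinant TbGAPDH (200–300 μg protein) in 10 mM triethanolamine, 1.7 mM NaHCO3, 100 mM KCl, 5 mM MgSO4, 1 mM EDTA, pH 7.6, 25 °C, with 400 μM NAD+, 500 μM KH2PO4, 300 μM GAP; NAD+ reduction followed at 340 nm; inhibitors from DMSO stocks; triplicate; reported as percentage activity.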

[6] = target: CYP2C19 (Homo sapiens, UniProt P33261); experiment: Inhibition of human CYP2C19 at 10 uM by P450-Glo assay relative to control; type: ADME; method in brief: as §1
[7] = target: CYP2C9 (Homo sapiens, UniProt P11712); experiment: Inhibition of human CYP2C9 at 10 uM by P450-Glo assay relative to control; type: ADME; method in brief: as §1
[8] = tested on: Trypanosoma cruzi; experiment: Growth inhibition of Trypanosoma cruzi Y trypamastigotes infected in human U2OS cells at 10 uM after 72 hrs by Draq 5 staining based high-content automated imaging analysis relative to control; type: functional; settings: read-out: GI
Method in brief: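 U2OS cells (3,000/well) co-seeded with Y strain trypomastigotes at 5:1 right after compound addition; 72 h at 37 °C, 5% CO2. Fixed, stained, imaged and normalized as for the Leishmania assay; host toxicity from cell ratio against negative-control wells.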

[9] = Solubility in pH 7.4 Hanks simulated body fluid after overnight incubation by nephelometry; type: physicochemical
[10] = target: T3, CYP1A2 (Homo sapiens, UniProt P05177); experiment: Inhibition of human CYP1A2 at 10 uM by P450-Glo assay relative to control; type: ADME; method in brief: as §1
T3 sequence (P05177 whole entry): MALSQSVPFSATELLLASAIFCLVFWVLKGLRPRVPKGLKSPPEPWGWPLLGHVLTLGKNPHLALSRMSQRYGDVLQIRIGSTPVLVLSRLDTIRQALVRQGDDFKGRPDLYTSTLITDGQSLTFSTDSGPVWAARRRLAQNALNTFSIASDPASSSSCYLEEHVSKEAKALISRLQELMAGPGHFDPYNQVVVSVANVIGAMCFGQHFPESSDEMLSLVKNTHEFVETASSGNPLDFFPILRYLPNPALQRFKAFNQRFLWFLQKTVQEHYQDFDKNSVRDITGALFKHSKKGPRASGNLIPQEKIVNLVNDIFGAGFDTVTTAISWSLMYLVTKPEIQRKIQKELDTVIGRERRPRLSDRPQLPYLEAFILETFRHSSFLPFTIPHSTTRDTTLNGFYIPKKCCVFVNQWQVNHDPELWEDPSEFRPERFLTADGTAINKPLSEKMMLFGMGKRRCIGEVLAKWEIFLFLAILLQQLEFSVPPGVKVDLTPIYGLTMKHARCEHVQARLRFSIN

[11] = Solubility in PBS after overnight incubation by nephelometry; type: physicochemical
[12] = target: CYP3A4 (Homo sapiens, UniProt P08684); experiment: Inhibition of human CYP3A4 at 10 uM by P450-Glo assay relative to control; type: ADME; method in brief: as §1
[13] = target: Trypanothione reductase (Trypanosoma cruzi) (UniProt P28593); experiment: Inhibition of Trypanosoma cruzi trypanothione reductase assessed as reduction in NADPH consumption at 10 uM using 40 uM trypanothione disulfide as substrate by spectrophotometric method
Method in brief: (§3)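 Recombinant TcTR (5–10 mU) at 25 °C in 40 mM HEPES, 1 mM EDTA, pH 7.5, 100 μM NADPH, 5% DMSO; started with trypanothione disulfide; NADPH consumption read at 340 nm; percentage inhibition calculated.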

[14] = Cytotoxicity against human A549 cells assessed as cell growth at 10 uM by CellTiter-Glo assay relative to control; type: cell-based; settings: read-out: Activity
Method in brief: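 A549 cells; cellular ATP measured by CellTiter-Glo luminescence as a proxy for cell number; paclitaxel 10 μM as positive control.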

[15] = target: hERG (KCNH2) (Homo sapiens, UniProt Q12809); experiment: Inhibition of Tracer Red binding to human ERG expressed in membranes at 10 uM by fluorescence polarization assay relative to control; settings: membranes expressing human ERG, probe Tracer Red
Method in brief: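 Fluorescence polarization displacement of a high-affinity red fluorescent tracer from hERG channel–containing membrane fraction.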

[16] = tested on: Leishmania infantum; experiment: Growth inhibition of Leishmania infantum MHOM/BR/72/BH046 amastigotes infected in human THP1 cells at 10 uM after 48 hrs by Draq 5 staining based high-content automated imaging analysis relative to control; type: functional; settings: MHOM/BR/72/BH046, THP-1, 48 h, read-out: GI
Method in brief: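 THP-1 cells differentiated 48 h with 50 ng/mL PMA, infected 24 h with 6-day-old promastigotes (50 per cell), then treated 48 h; 0.5% DMSO negative, 10 µM amphotericin B positive. Paraformaldehyde-fixed, Draq5-stained, imaged; infection ratio normalized to DMSO-treated infected and non-infected controls.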

[17] = tested on: Trypanosoma brucei brucei; experiment: Growth inhibition of Trypanosoma brucei brucei Lister 427 bloodstream forms at 10 uM by SYBR Green based assay relative to control; type: functional; settings: read-out: GI
[18] = target: Trypanothione reductase (Trypanosoma cruzi) (UniProt P28593); experiment: Inhibition of Trypanosoma cruzi trypanothione reductase assessed as reduction in NADPH consumption at 10 uM using 100 uM trypanothione disulfide as substrate by spectrophotometric method; method in brief: as §3
[19] = target: T4, Trypanothione reductase (Trypanosoma cruzi, UniProt P28593); experiment: Mixed-type inhibition of Trypanosoma cruzi trypanothione reductase assessed as reduction in NADPH consumption using varying levels of trypanothione disulfide as substrate by Lineweaver-Burk plot analysis
Method in brief: (§4)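 Same TcTR assay with two fixed inhibitor concentrations and TS2 at 20, 40, 60, 100, 200 μM; inhibition type from Lineweaver–Burk plots; Ki by nonlinear least-squares fit of direct plot; inhibitor assays at least duplicate.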

[20] = Inhibition of Trypanosoma brucei glyceraldehyde-3-phosphate dehydrogenase
[21] = target: T4, Trypanothione reductase; experiment: Inhibition of Trypanosoma cruzi trypanothione reductase
[22] = target: T1, Pteridine reductase 1 (Leishmania major); experiment: Inhibition of Leishmania major pteridine reductase 1 assessed as reduction in conversion of dihydrobiopterin to tetrahydrobiopterin at 10 uM up to 50 mins in presence of NADPH by cytochrome c reduction coupled photometric assay relative to control
[23] = target: T2, Pteridine reductase, putative (Trypanosoma brucei); experiment: Inhibition of Trypanosoma brucei pteridine reductase 1 assessed as reduction in conversion of dihydrobiopterin to tetrahydrobiopterin at 10 uM up to 50 mins in presence of NADPH by cytochrome c reduction coupled photometric assay relative to control
[24] = target: Trypanothione reductase (Trypanosoma cruzi) (UniProt P28593); experiment: Inhibition of Trypanosoma cruzi trypanothione reductase assessed as reduction in NADPH consumption at 20 uM using 40 uM trypanothione disulfide as substrate by spectrophotometric method relative to control; method in brief: as §3
[25] = target: Trypanothione reductase (Trypanosoma cruzi) (UniProt P28593); experiment: Inhibition of Trypanosoma cruzi trypanothione reductase assessed as reduction in NADPH consumption at 20 uM using 100 uM trypanothione disulfide as substrate by spectrophotometric method relative to control; method in brief: as §3
[26] = target: T4, Trypanothione reductase; experiment: Non-competitive inhibition of Trypanosoma cruzi trypanothione reductase assessed as reduction in NADPH consumption using varying levels of trypanothione disulfide as substrate by Lineweaver-Burk plot analysis; method in brief: as §4
[27] = target: Trypanothione reductase (Trypanosoma cruzi) (UniProt P28593); experiment: Inhibition of Trypanosoma cruzi trypanothione reductase assessed as reduction in NADPH consumption at 100 uM using 100 uM trypanothione disulfide as substrate by spectrophotometric method relative to control; method in brief: as §3
[28] = target: Trypanothione reductase (Trypanosoma cruzi) (UniProt P28593); experiment: Inhibition of Trypanosoma cruzi trypanothione reductase assessed as reduction in NADPH consumption at 100 uM using 40 uM trypanothione disulfide as substrate by spectrophotometric method relative to control; method in brief: as §3
[29] = Inhibition of Trypanosoma brucei glyceraldehyde-3-phosphate dehydrogenase using GAP as substrate in presence of NAD+ by spectrophotometric method; method in brief: as §2
[30] = target: T2, Pteridine reductase, putative (Trypanosoma brucei); experiment: Inhibition of Trypanosoma brucei pteridine reductase 1 assessed as reduction in conversion of dihydrobiopterin to tetrahydrobiopterin at 50 uM up to 50 mins in presence of NADPH by cytochrome c reduction coupled photometric assay relative to control
[31] = tested on: Trypanosoma brucei brucei; experiment: Growth inhibition of Trypanosoma brucei brucei Lister 427 bloodstream forms at 50 uM by SYBR Green based assay relative to control; type: functional; settings: read-out: GI
[32] = target: T1, Pteridine reductase 1 (Leishmania major); experiment: Inhibition of Leishmania major pteridine reductase 1 assessed as reduction in conversion of dihydrobiopterin to tetrahydrobiopterin at 50 uM up to 50 mins in presence of NADPH by cytochrome c reduction coupled photometric assay relative to control

Sequence of CYP2C9 (P11712 whole entry): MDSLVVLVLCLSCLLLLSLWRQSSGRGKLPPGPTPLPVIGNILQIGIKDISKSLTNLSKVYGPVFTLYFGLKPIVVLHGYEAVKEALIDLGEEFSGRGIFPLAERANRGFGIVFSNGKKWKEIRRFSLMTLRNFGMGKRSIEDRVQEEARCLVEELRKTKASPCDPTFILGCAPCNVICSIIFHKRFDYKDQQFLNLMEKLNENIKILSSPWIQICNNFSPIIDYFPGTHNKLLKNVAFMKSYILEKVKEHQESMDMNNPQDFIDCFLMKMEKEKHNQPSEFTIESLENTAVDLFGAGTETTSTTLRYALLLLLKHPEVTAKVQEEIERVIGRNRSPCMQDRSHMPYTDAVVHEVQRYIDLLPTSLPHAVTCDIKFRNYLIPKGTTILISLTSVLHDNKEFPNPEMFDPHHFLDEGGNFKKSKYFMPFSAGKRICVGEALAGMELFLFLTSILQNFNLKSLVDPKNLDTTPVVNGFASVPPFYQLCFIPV
Sequence of CYP3A4 (P08684 whole entry): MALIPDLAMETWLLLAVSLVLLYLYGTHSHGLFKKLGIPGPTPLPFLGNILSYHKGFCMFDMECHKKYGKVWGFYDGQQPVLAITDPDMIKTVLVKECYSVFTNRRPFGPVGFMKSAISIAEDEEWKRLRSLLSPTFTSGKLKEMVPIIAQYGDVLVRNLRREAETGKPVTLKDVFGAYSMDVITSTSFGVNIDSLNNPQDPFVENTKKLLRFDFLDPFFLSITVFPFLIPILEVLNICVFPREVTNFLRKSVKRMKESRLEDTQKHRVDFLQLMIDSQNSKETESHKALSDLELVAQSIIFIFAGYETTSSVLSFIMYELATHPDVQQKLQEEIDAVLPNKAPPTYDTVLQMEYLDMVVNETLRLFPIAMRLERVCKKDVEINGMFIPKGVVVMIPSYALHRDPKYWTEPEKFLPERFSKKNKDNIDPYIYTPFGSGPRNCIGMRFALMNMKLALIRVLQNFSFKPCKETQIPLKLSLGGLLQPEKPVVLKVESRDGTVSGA
Sequence of Trypanothione reductase (Trypanosoma cruzi) (P28593 whole entry, looked up): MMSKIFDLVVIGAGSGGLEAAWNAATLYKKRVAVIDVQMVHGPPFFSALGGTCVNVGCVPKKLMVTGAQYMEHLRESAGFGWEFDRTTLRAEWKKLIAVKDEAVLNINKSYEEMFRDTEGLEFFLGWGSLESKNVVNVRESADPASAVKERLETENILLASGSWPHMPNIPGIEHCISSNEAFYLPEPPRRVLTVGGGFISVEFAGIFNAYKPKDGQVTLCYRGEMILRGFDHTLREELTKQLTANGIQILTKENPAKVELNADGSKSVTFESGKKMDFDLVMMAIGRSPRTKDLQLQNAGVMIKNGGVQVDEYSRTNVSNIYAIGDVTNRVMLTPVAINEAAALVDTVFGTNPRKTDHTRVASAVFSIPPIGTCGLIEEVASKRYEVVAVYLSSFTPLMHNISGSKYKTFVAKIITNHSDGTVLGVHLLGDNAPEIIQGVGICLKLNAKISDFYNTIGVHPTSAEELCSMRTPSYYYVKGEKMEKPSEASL
T4 sequence (P28593 whole entry): as the sequence (P28593 whole entry, looked up) above
Sequence of CYP2C19 (P33261 whole entry): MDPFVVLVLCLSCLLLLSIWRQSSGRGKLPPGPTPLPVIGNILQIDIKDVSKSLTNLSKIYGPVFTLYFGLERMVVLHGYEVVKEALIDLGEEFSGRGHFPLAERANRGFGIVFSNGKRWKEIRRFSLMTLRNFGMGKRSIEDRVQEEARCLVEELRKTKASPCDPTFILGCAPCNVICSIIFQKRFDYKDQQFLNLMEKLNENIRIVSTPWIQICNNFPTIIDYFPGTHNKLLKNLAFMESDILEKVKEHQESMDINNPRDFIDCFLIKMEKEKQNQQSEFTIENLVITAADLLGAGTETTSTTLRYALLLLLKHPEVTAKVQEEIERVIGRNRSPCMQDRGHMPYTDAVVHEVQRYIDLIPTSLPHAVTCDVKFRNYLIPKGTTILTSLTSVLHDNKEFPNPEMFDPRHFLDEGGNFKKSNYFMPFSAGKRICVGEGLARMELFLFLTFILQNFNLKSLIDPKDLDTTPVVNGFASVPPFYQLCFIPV
Sequence of CYP2D6 (P10635 whole entry): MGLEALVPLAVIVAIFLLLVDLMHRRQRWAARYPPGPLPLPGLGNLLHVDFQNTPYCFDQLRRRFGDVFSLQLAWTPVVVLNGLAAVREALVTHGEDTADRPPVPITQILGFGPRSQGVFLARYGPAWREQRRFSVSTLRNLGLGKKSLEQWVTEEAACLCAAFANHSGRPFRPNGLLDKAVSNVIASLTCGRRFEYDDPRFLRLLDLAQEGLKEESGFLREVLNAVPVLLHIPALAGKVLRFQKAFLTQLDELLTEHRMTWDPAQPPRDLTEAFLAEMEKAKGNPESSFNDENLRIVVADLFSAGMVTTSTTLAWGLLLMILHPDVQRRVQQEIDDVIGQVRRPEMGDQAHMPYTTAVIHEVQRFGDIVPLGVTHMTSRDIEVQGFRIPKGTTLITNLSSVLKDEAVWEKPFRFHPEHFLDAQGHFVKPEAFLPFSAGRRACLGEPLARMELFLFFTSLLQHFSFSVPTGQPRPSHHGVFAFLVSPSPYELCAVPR
Sequence of hERG (KCNH2) (Q12809 whole entry): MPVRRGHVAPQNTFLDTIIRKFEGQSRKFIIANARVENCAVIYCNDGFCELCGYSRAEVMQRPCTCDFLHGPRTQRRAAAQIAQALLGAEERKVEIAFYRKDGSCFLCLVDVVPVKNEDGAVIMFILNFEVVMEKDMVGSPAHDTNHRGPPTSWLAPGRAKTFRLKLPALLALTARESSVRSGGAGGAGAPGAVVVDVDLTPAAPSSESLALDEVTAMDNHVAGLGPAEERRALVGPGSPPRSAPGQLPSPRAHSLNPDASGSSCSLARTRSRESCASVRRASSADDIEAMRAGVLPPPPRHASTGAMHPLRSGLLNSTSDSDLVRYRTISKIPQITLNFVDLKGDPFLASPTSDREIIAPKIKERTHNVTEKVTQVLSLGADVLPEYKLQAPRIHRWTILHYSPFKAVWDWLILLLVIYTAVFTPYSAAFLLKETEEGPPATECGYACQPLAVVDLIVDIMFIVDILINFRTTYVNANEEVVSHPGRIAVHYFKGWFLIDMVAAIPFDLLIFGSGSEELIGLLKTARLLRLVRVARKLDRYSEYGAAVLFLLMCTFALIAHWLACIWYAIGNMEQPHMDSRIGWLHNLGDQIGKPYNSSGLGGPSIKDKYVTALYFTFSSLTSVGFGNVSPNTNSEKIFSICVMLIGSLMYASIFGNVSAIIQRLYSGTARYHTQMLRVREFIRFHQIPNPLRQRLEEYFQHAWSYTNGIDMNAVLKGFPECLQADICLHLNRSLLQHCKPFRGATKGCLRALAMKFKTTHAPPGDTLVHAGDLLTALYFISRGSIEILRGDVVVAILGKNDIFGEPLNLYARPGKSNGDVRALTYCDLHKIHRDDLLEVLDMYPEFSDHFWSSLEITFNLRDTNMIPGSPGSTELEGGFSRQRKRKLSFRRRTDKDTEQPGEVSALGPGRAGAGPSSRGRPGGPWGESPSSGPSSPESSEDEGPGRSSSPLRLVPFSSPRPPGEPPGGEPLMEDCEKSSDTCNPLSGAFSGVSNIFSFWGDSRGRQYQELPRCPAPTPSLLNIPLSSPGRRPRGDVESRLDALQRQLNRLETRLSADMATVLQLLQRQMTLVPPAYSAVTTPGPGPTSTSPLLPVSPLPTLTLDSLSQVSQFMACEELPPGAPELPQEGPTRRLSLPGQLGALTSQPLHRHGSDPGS

Row | Compound | inhibition at 10 µM [1] [%] | Activity [3] [%] | inhibition [5] [%] | inhibition at 10 µM [6] [%] | inhibition at 10 µM [7] [%] | solubility kinetic [9] [µM] | inhibition at 10 µM [10] [%] | solubility kinetic [11] [µM] | inhibition at 10 µM [12] [%] | viability at 10 µM [14] [%] | inhibition at 10 µM [15] [%] | other results
1 | O=C1c2oc3c(c2C(=O)c2cccc(O)c21)c(=O)oc1ccccc13 | 102 | 82.16 | 64 | 107 | 61.5 | 70 (≈ 23.3 µg/mL) | 57.3 | 14 (≈ 4.65 µg/mL) | 40.8 | 138 | 67.1 | inhibition [2]: 28.1%; inhibition [4]: 0.94%; inhibition of growth at 10 µM [8]: < 20%; inhibition [13]: 65%; inhibition of growth at 10 µM [16]: < 20%; inhibition of growth at 10 µM [17]: < 20%; inhibition [18]: 37.8%; Ki [19]: 5.6 µM
2 | CN(C)CCOc1cc2ccc(OC3=CC(=O)c4cc5ccccc5cc4C3=O)cc2oc1=O | – | – | – | – | – | – | – | – | – | – | – | IC50 [20]: 5.4 µM; Ki [21]: 2300 nM
3 | COc1cccc2c1C(=O)c1oc3c(c1C2=O)c(=O)oc1ccccc13 | 108 | 89.95 | – | 55.5 | 89.3 | 35 (≈ 12.1 µg/mL) | 99.2 | 70 (≈ 24.2 µg/mL) | 38.5 | 166 | 42.7 | inhibition [22]: -3.51%; inhibition [23]: -5.69%; inhibition [24]: 42.6%; inhibition [25]: 41.1%; Ki [26]: 22.4 µM
4 | Nc1ccc2oc(=O)c3c4c(oc3c2c1)C(=O)c1c(O)cccc1C4=O | 71.5 | 97.94 | 75 | 63.6 | 85.9 | 35 (≈ 12.2 µg/mL) | 37.8 | 14 (≈ 4.86 µg/mL) | 46.8 | 157 | -7.99 | inhibition [27]: inactive; inhibition [28]: inactive; IC50 [29]: 2100 nM; inhibition [30]: 5.82%; inhibition of growth at 50 µM [31]: 77%; inhibition [32]: 6.19%
